Each structure is given as a SMILES string. The source made the active and inactive calls. The calls are words filed in the database; no cut-off is given here. Some results are limits rather than exact numbers.

This note sets out measurements from ChEMBL document CHEMBL5038600, “Discovery of M-1121 as an Orally Active Covalent Inhibitor of Menin-MLL Interaction Capable of Achieving Complete and Long-Lasting Tumor Regression” (J Med Chem, 2021).

The target in data set [1] is T1, Menin (Homo sapiens) (UniProt O00255).
T1 sequence (whole entry): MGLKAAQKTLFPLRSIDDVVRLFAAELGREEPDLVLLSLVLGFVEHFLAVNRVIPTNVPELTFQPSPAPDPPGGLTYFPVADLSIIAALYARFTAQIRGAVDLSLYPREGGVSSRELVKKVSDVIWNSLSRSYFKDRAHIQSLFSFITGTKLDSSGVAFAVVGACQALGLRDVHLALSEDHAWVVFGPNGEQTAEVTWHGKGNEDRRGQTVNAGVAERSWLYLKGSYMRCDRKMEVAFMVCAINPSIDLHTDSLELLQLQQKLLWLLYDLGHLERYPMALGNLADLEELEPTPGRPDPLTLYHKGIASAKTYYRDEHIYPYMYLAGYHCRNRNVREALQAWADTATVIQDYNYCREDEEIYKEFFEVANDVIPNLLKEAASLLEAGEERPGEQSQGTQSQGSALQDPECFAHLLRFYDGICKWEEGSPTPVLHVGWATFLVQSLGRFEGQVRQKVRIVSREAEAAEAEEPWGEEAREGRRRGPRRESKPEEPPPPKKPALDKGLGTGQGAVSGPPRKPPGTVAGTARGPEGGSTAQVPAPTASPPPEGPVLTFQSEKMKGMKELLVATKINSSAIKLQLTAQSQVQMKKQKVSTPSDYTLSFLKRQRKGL
In words: Binding affinity to recombinant human menin protein assessed as covalent complex formation incubated for 10 mins by LC/MS analysis. Details: concentration or dose not given beside the values.

Data set [2] can be described thus: Toxicity in SCID mouse xenografted with human MV4-11 cells assessed as change weight loss at 100 mg/kg, po administered daily for 26 days. Format: organism-based. The settings on record: in vivo, 624 h, time 26 day. Put shortly:
(§1)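 Female C.B-17 SCID mice bearing subcutaneous MV4;11 flank tumors (5×10^6 cells with Matrigel 1:1), treated once tumors averaged about 100 mm3. Dosed 100 mg/kg daily by oral gavage for 26 days in 0.5% MC + 0.2% Tween 80 vehicle. Body weight measured daily.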
In general terms: Xenograft models place foreign cells or tissue in a host animal.

A short description of data set [3]: Toxicity in SCID mouse xenografted with human MV4-11 cells assessed as signs of toxicity at 100 mg/kg, po administered daily for 26 days. In kind it is organism-based. As to conditions: in vivo, 624 h, time 26 day. Put shortly:
as §1

Data set [4] concerns MV4-11. In words: Anti-proliferative activity against human MV4-11 cells harboring MLL/AF4 fusion protein assessed as cell growth inhibition measured after 4 days by Cell Titre Glo Luminescent Cell viability assay. Format: functional, cell-based. The settings on record: MV4-11, 96 h.
Data set [5] in a line: GSH reactivity in pH 7.4 assessed as conjugation half life at pH 7.4. Format: physicochemical.
Data set [6] is described as follows: Protein binding in rat plasma at 1 uM incubated for 5 hrs by liquid chromatography-tandem mass spectrometry. In kind it is ADME, cell-free. Put shortly:
(§2)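 Equilibrium dialysis: plasma spiked at 1 μM against dialysis buffer, shaken 5 h at 37 °C, with warfarin and quinidine (1 μM) as controls. Samples matrix-matched, quenched with acetonitrile containing imipramine internal standard, and analysed by LC-MS/MS. Percent bound computed from peak area ratios.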

Data set [7] in a line: Protein binding in mouse plasma at 1 uM incubated for 5 hrs by liquid chromatography-tandem mass spectrometry. Format: ADME, cell-free. The procedure, abridged: as §2
For data set [8], the system named is MV4-11. In words: Anti-tumor activity against luciferase-tagged human MV4-11 cells xenografted in NCG mouse assessed as reduction in number of CD45+/CD33+ cells at 150 mg/kg, po administered daily for 4 days measured after 48 hrs by flow cytometry. As to conditions: time 4.0 day. Format: functional, organism-based. The procedure, abridged: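 Female NCG mice, 5–6 weeks old, given 5×10^6 luciferase-tagged MV4;11 cells IV via tail vein. Randomized at log-phase disease (day 27). Dosed 150 mg/kg oral gavage daily for 4 days in MC/Tween 80 vehicle. Read-outs 48 h after the last dose, five mice per group, mean ± SEM: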

A further data set deals with K562. In words: Anti-proliferative activity against human K562 cells harboring MLL wild-type protein assessed as cell growth inhibition measured after 4 days by Cell Titre Glo Luminescent Cell viability assay. Format: functional, cell-based. The settings on record: K562, 96 h. Put shortly: (§3)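 Leukemia lines plated in triplicate in RPMI 1640 at 37 °C, 5% CO2. 9-point dose response from 10 μM top concentration with 1:3 serial dilutions, 0.1% DMSO final; DMSO vehicle control column. Cellular ATP read by CellTiter-Glo at day 0 and after 4 days. Averages from three independent experiments.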

The nature of data set [9]: Toxicity in SCID mouse xenografted with human MV4-11 cells assessed as signs of toxicity at 300 mg/kg, po qd administered daily for 15 days. Format: organism-based. The settings on record: in vivo, 360 h, time 15 day. The procedure, abridged:
(§4)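 Female C.B-17 SCID mice, 5–6 weeks old, implanted subcutaneously in the right flank with 5×10^6 MV4;11 cells in 1:1 Matrigel. Randomized at about 200 mm3. Dosed 300 mg/kg by oral gavage once daily for 15 days in 0.5% MC (400 cP) + 0.2% Tween 80 at 10 mL/kg. Body weight measured daily; caliper volume (0.5×W×W×L) three times weekly.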

In the next data set the test system is MEG-01. In words: Anti-proliferative activity against human MEG-01 cells harboring MLL wild-type protein assessed as cell growth inhibition measured after 4 days by Cell Titre Glo Luminescent Cell viability assay. Format: functional, cell-based. As to conditions: MEG-01, 96 h. The procedure, abridged:
as §3

The nature of data set [10]: Cmax in C57BL/6 mouse at 5 mg/kg, po. In kind it is ADME, organism-based. Also on record: route oral, dose 5 mg/kg. As to conditions: in vivo. Put shortly:
(§5)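 Female C57BL/6 mice, single oral dose of 5 mg/kg in 0.5% methyl cellulose + 0.2% Tween 80 (w/w). Bioavailability is calculated against the 1 mg/kg IV arm.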

Data set [11] can be described thus: Anti-proliferative activity against human OCI-AML-4 cells harboring MLL-ENL fusion protein assessed as cell growth inhibition measured after 4 days by Cell Titre Glo Luminescent Cell viability assay. In kind it is functional, cell-based. As to conditions: OCI-AML-4, 96 h. Put shortly: as §3
Data set [12] concerns the target T1, Menin (Homo sapiens). In words: Binding affinity to recombinant human menin protein assessed as covalent complex formation measured after overnight incubation by LC/MS analysis. Details: concentration or dose not given beside the values.
The nature of data set [13]: AUC (0 to infinity) in C57BL/6 mouse at 5 mg/kg, po. As to conditions: in vivo. Also on record: route oral, time infinity, dose 5 mg/kg. Format: ADME, organism-based. The procedure, abridged:
as §5

Data set [14] deals with MV4-11. Nature of the data set: Suppression of MEIS1 gene expression in human MV4-11 cells at 30 nM measured after 24 hrs by qRT-PCR analysis. In kind it is functional, cell-based. For orientation: Quantitative PCR measures a nucleic acid by following its amplification.
A short description of data set [15]: Volume of distribution at steady state in C57BL/6 mouse at 1 mg/kg, iv. Format: ADME, organism-based. The settings on record: in vivo, read-out: Vdss. Put shortly:
(§6)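 Female C57BL/6 mice, single IV dose of 1 mg/kg given as a solution in 10% NMP, 10% Solutol HS15 and 80% saline. Parameters come from the plasma concentration–time profile.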

The nature of data set [16]: Tmax in C57BL/6 mouse at 5 mg/kg, po. The settings on record: in vivo. In kind it is ADME, organism-based. The procedure, abridged: as §5
Data set [17] has as its target T1, Menin (Homo sapiens). Nature of the data set: Binding affinity to recombinant human menin protein assessed as covalent complex formation incubated for 30 mins by LC/MS analysis. Also on record: concentration or dose not given beside the values.
The nature of data set [18]: Toxicity in SCID mouse xenografted with human MV4-11 cells assessed as change weight loss at 300 mg/kg, po qd administered daily for 15 days. Format: organism-based. The settings on record: in vivo, 360 h, time 15 day. The procedure, abridged:
as §4

A short description of data set [19]: Oral bioavailability in C57BL/6 mouse at 5 mg/kg. In kind it is ADME, organism-based. The settings on record: in vivo. The procedure, abridged: as §5
The test system of data set [20] is MV4-11. Nature of the data set: Anti-tumor activity against human MV4-11 cells xenografted in SCID mouse assessed as tumor regrowth at 300 mg/kg, po qd administered daily for 15 days. In kind it is functional, organism-based. The settings on record: time 15.0 day. The procedure, abridged:
as §4

Data set [21] is described as follows: AUC (0 to infinity) in C57BL/6 mouse at 1 mg/kg, iv. In kind it is ADME, organism-based. Also on record: time infinity, route intravenous, dose 1 mg/kg. The settings on record: in vivo. Put shortly:
as §6

For `C=CC(=O)N1C[C@@H]2C[C@H]1CN2S(=O)(=O)c1ccc(N2CC(CN3CCC([C@@](CN4CCC4)(c4cccc(F)c4)[C@H]4CCC[C@@H]4NC(=O)OC)CC3)(OC)C2)cc1`, the Activity is 27% on Menin (Homo sapiens) [1]; “Non-Toxic” in data set [2]; “Non-Toxic” in data set [3]; “Non-Toxic” in data set [9]; 100% at Menin (Homo sapiens) [12]; 59% at Menin (Homo sapiens) [17]. Further, the Activity entry in data set [18] is “Non-Toxic”. In addition, the IC50 with MV4-11 [4] is 10.3 nM; in the data set with K562, above 10000 nM; with MEG-01, above 10000 nM; in [11], 3 nM. Also, the t1/2 in data set [5] turned out to be 1.48 h. The PPB in data set [6] is listed as 87.5%; in [7], 99.3%. Moreover, the outcome with MV4-11 [8] and with MV4-11 [20] was Active. Also, the peak level in [10] (Cmax) was 4150 ng/mL. For the same compound, the figures for the AUC(0-inf) in [13] and in [21] were 43600 ng·h/mL and 17600 ng·h/mL, respectively. The inhibition entry in the data set on MV4-11 [14] was “Active”. Besides, in data set [15], the Vd was 0.33 L/kg. The time of peak concentration (Tmax) in data set [16] came out at 2 h. In addition, the F in [19] was 49.4%.

Usually IC50 stands for the point on the concentration scale where inhibition reaches its midpoint. By Cmax is commonly meant the peak of the concentration-time curve. As usually defined, the AUC(0-inf) is total exposure, with the tail of the curve extrapolated. In general, Tmax refers to the time at which the peak concentration occurs.
